{"source": "ChEMBL document CHEMBL1152574", "about": "“Novel 2H-isoquinolin-3-ones as antiplasmodial falcipain-2 inhibitors” (Bioorg Med Chem, 2009)", "key": {"[1]": {"molecular_target": "Rhodesain (Trypanosoma brucei rhodesiense, UniProt Q95PM0)", "sequence (Q95PM0 whole entry)": "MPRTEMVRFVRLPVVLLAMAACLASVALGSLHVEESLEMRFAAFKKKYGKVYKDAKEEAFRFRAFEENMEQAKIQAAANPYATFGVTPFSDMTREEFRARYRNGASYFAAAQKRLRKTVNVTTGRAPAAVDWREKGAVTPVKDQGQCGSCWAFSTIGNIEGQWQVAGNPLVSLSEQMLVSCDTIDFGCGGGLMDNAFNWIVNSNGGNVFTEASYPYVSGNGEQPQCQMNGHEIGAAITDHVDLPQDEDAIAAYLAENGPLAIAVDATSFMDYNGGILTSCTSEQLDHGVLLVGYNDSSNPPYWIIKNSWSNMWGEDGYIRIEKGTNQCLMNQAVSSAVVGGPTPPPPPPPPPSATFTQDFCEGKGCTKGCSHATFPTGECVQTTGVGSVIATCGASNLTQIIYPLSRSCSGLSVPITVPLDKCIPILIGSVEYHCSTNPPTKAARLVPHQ", "experiment": "Inhibition of Trypanosoma brucei rhodesiense rhodesain", "procedure,_shortened": "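Continuous fluorometric progress-curve assay in 100 mM sodium acetate, pH 5.5, with 10 mM DTT. Substrate is Cbz-Phe-Arg-AMC (40 or 10, depending on enzyme). Inhibitors come from DMSO stocks, at increasing concentrations up to 100. AMC read at ex 365/em 460 nm, each assay run twice. Kiapp is taken from a Dixon plot and corrected to zero substrate with Km to give Ki.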"}, "[2]": {"molecular_target": "Cathepsin B (Homo sapiens, UniProt P07858)", "experiment": "Inhibition of human cathepsin B"}, "[3]": {"experiment": "Inhibition of Plasmodium falciparum falcipain-2", "procedure,_shortened": "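Recombinant FP-2 in 100 mM sodium acetate pH 5.5, 10 mM DTT, substrate Cbz-Phe-Arg-AMC; reversibility screen at 100 µM with E-64 control, then continuous progress-curve assays with 0–100 µM inhibitor; fluorescence ex 365/em 460 nm; run twice; Ki from Dixon plot, corrected to zero substrate using Km 21.5 µM.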"}, "[4]": {"test_system": "Plasmodium falciparum", "experiment": "Antiplasmodial activity against Plasmodium falciparum FcBR", "type": "functional, organism-based", "settings": "FCBR/Columbia; call rule not given here", "procedure,_shortened": "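Synchronized ring-stage parasites (strain FCBR) grown in human RBC (A Rh+), RPMI 1640 with 25 mM HEPES, 20 mM bicarbonate, 0.5% AlbuMAX I, 2.5% hematocrit, 37 °C under 94% N₂/1% O₂/5% CO₂; plated at 1% parasitemia with compounds (DMSO stock diluted 10-fold in 50% ethanol), 100–0.0488 µM, in quadruplicate; 50% ethanol as negative control; dose-dependent effect on development quantified.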"}, "[5]": {"molecular_target": "Procathepsin L (Homo sapiens, UniProt P07711)", "sequence (P07711 whole entry)": "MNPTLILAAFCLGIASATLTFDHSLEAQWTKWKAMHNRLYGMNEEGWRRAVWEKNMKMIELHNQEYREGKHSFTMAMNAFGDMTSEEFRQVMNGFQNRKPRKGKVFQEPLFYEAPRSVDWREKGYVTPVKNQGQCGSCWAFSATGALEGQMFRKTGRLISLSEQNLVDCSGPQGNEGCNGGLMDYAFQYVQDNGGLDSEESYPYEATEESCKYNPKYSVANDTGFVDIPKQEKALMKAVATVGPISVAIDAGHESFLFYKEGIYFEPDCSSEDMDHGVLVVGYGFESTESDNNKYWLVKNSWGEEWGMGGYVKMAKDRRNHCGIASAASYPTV", "experiment": "Inhibition of human cathepsin L"}}}
{"smiles": "Cc1cc2cc3c(cc2c(-c2ccc(N)cc2)n1)OCO3", "values": [{"measurement": "Ki", "setting": "[1]; read-out: Ki", "result": 19.4, "unit": "µM"}, {"measurement": "Ki", "setting": "[2]; read-out: Ki", "result": 6.9, "unit": "µM"}, {"measurement": "Ki", "setting": "[3]", "result": 7.3, "unit": "µM"}, {"measurement": "IC50", "setting": "[4]", "result": 38.8, "unit": "µM"}, {"measurement": "Ki", "setting": "[5]", "result": 8.7, "unit": "µM"}]}
{"smiles": "CC(=O)Oc1cc2cc3c(cc2c(-c2ccc(N)cc2)n1)OCO3", "values": [{"measurement": "Ki", "setting": "[1]; read-out: Ki", "result": 38.3, "unit": "µM"}, {"measurement": "Ki", "setting": "[2]; read-out: Ki", "result": 6.7, "unit": "µM"}, {"measurement": "Ki", "setting": "[3]", "result": 19.7, "unit": "µM"}, {"measurement": "IC50", "setting": "[4]", "result": 58.8, "unit": "µM"}, {"measurement": "Ki", "setting": "[5]", "result": 13.6, "unit": "µM"}]}
{"smiles": "COc1ccc(-c2c3cc4c(cc3cc(=O)n2NC(=O)Nc2ccc(C(C)=O)cc2)OCO4)cc1", "values": [{"measurement": "Ki", "setting": "[1]; read-out: Ki", "result": 14, "unit": "µM"}, {"measurement": "Ki", "setting": "[2]; read-out: Ki", "result": 3.7, "unit": "µM"}, {"measurement": "Ki", "setting": "[3]", "result": 5.9, "unit": "µM"}, {"measurement": "IC50", "setting": "[4]", "result": 11.8, "unit": "µM"}, {"measurement": "Ki", "setting": "[5]", "result": 2.1, "unit": "µM"}]}
{"smiles": "COc1ccc(-c2c3cc4c(cc3cc(=O)n2N)OCO4)cc1", "values": [{"measurement": "Ki", "setting": "[1]; read-out: Ki", "result": 6.3, "unit": "µM"}, {"measurement": "Ki", "setting": "[2]; read-out: Ki", "result": 16.3, "unit": "µM"}, {"measurement": "Ki", "setting": "[3]", "result": 15, "unit": "µM"}, {"measurement": "IC50", "setting": "[4]", "result": 25.5, "unit": "µM"}, {"measurement": "Ki", "setting": "[5]", "result": 7, "unit": "µM"}]}
{"smiles": "COc1ccc(-c2c3cc(OC)c(OC)cc3cc(=O)n2NC(=O)OC(C)(C)C)cc1", "values": [{"measurement": "Ki", "setting": "[1]", "result": "Not Active"}, {"measurement": "Ki", "setting": "[2]", "result": "Not Active"}, {"measurement": "Ki", "setting": "[3]", "result": 40.3, "unit": "µM"}, {"measurement": "IC50", "setting": "[4]", "result": 9.3, "unit": "µM"}, {"measurement": "Ki", "setting": "[5]", "result": 39.7, "unit": "µM"}]}
{"smiles": "COc1ccc(-c2c3cc(OCc4ccccc4)c(OCc4ccccc4)cc3cc(=O)n2N)cc1", "values": [{"measurement": "Ki", "setting": "[1]; read-out: Ki", "result": 4, "unit": "µM"}, {"measurement": "Ki", "setting": "[2]; read-out: Ki", "result": 3.3, "unit": "µM"}, {"measurement": "Ki", "setting": "[3]", "result": 2.3, "unit": "µM"}, {"measurement": "IC50", "setting": "[4]", "result": 16.9, "unit": "µM"}, {"measurement": "Ki", "setting": "[5]", "result": 4.2, "unit": "µM"}]}
{"smiles": "COc1ccc(-c2c3cc4c(cc3cc(=O)n2NC(=O)OC(C)(C)C)OCO4)cc1", "values": [{"measurement": "Ki", "setting": "[1]; read-out: Ki", "result": 19.4, "unit": "µM"}, {"measurement": "Ki", "setting": "[2]; read-out: Ki", "result": 7.5, "unit": "µM"}, {"measurement": "Ki", "setting": "[3]", "result": 24.4, "unit": "µM"}, {"measurement": "IC50", "setting": "[4]", "result": 7.7, "unit": "µM"}, {"measurement": "Ki", "setting": "[5]", "result": 4.1, "unit": "µM"}]}
{"smiles": "CC(C)C[C@H](NC(=O)[C@H]1O[C@@H]1C(=O)O)C(=O)NCCCCN=C(N)N", "note": "[E-64]", "values": [{"measurement": "Ki", "setting": "[2]; read-out: Ki", "result": 16, "unit": "µM"}, {"measurement": "Ki", "setting": "[3]", "result": 0.29, "unit": "µM"}]}
{"smiles": "CCOC(=O)Nn1c(-c2ccc(OC)cc2)c2cc3c(cc2cc1=O)OCO3", "values": [{"measurement": "Ki", "setting": "[1]; read-out: Ki", "result": 9.4, "unit": "µM"}, {"measurement": "Ki", "setting": "[2]; read-out: Ki", "result": 16.7, "unit": "µM"}, {"measurement": "Ki", "setting": "[3]", "result": 62.7, "unit": "µM"}, {"measurement": "IC50", "setting": "[4]", "result": 8.4, "unit": "µM"}, {"measurement": "Ki", "setting": "[5]", "result": 7.7, "unit": "µM"}]}
{"smiles": "COc1ccc(-c2c3cc4c(cc3cc(=O)n2NC(=O)Nc2ccc(SC)cc2)OCO4)cc1", "values": [{"measurement": "Ki", "setting": "[1]; read-out: Ki", "result": 18.7, "unit": "µM"}, {"measurement": "Ki", "setting": "[2]; read-out: Ki", "result": 4, "unit": "µM"}, {"measurement": "Ki", "setting": "[3]", "result": 6.5, "unit": "µM"}, {"measurement": "IC50", "setting": "[4]", "result": "> 100", "unit": "µM"}, {"measurement": "Ki", "setting": "[5]", "result": 0.85, "unit": "µM"}]}
